ChEMBL document CHEMBL5696442, “Discovery of type II inhibitors of TGFβ-activated kinase 1 (TAK1) and mitogen-activated protein kinase kinase kinase kinase 2 (MAP4K2)” (J Med Chem, 2015)
The source made the active and inactive calls. The rule behind the calls is not given here.

Legend:
[1] = target: Ribosomal protein S6 kinase alpha-2 (Homo sapiens) (UniProt Q15349); assay: Inhibition of C-terminal RSK3 kinase domain 2 (unknown origin) at 1 uM by Ambit Kinomescan binding assay relative to control
Summary of the method: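 In vitro ATP-site competition binding assay against a panel of over 420 kinases (KinomeScan), with compound tested at 10 or 1 μM.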

[2] = target: Serine/threonine-protein kinase N2 (Homo sapiens) (UniProt Q16513); assay: Inhibition of PKN2 K2 labeling site in human Huh-7 cells at 1 uM by KiNativ Profiling analysis relative to control; format: cell-based
RAW = assay: Inhibition of LPS induced p38 phosphorylation in mouse RAW cells preincubated for 1 hr followed by LPS stimulation and measured after 30 mins by Western blot analysis; format: functional, cell-based; conditions: dose 0.01-10 µM
[3] = target: Atypical kinase COQ8B, mitochondrial (Homo sapiens) (UniProt Q96D53); assay: Inhibition of ADCK4 (unknown origin) at 10 uM by Ambit Kinomescan binding assay
[4] = target: T1, Mitogen-activated protein kinase kinase kinase kinase 2 (Homo sapiens) (UniProt Q12851); assay: Inhibition of MAP4K2 (GCK) Lys1 labeling site in human A-375 cells at 0.05 uM by KiNativ Profiling analysis relative to control; format: cell-based
T1 sequence (whole entry): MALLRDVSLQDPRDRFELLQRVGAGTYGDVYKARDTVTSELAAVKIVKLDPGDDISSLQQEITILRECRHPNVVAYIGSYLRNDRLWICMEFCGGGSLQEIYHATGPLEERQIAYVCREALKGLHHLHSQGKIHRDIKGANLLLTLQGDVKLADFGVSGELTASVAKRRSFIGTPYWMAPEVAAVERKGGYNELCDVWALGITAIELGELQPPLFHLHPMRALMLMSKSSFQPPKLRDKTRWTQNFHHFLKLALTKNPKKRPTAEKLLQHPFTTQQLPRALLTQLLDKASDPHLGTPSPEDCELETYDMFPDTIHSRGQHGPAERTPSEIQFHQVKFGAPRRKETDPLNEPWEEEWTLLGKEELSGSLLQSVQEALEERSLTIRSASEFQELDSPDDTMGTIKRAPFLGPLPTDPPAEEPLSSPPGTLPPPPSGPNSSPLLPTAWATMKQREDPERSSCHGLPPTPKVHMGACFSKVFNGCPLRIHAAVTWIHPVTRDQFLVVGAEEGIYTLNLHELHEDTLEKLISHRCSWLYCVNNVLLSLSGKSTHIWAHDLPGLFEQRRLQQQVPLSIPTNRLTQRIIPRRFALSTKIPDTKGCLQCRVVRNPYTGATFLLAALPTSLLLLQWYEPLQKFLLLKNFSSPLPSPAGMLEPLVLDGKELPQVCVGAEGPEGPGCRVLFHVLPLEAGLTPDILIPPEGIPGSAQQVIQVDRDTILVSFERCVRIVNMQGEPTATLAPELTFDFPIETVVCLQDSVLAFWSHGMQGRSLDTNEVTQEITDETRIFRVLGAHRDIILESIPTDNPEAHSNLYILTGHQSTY

[5] = target: T2, Serine/threonine-protein kinase LATS2 (Homo sapiens) (UniProt Q9NRM7); assay: Inhibition of LATS2 Lys1 labeling site in human Huh-7 cell lysate at 1 uM by KiNativ Profiling analysis relative to control; format: subcellular
T2 sequence (whole entry): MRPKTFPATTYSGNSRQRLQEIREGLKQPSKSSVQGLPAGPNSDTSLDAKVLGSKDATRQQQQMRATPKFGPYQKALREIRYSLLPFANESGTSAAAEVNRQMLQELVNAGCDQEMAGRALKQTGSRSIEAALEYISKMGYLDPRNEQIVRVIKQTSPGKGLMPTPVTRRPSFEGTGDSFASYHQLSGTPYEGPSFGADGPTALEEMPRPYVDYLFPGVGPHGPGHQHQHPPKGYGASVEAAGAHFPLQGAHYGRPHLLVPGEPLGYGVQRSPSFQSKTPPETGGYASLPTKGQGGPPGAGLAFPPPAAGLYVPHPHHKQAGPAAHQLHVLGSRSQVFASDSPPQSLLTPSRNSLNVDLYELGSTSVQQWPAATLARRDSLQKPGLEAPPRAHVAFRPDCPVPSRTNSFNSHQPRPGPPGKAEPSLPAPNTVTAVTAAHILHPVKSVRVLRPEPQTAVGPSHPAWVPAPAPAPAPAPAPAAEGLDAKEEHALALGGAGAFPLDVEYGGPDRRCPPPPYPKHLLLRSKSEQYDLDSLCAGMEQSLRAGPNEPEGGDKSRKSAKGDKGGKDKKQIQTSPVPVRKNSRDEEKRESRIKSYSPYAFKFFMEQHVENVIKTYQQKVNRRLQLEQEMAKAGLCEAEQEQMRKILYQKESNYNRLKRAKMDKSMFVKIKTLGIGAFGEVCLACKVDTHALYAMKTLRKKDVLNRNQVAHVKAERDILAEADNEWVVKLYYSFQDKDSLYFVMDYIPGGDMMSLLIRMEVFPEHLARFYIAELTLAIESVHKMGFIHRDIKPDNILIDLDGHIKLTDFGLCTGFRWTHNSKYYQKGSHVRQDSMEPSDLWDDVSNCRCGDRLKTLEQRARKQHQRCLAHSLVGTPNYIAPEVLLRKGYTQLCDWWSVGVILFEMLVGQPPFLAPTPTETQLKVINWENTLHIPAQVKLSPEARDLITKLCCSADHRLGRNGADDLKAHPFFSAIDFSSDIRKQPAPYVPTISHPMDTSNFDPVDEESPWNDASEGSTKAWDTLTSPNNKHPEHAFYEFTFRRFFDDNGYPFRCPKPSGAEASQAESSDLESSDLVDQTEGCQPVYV

[6] = target: Casein kinase I isoform alpha (Homo sapiens) (UniProt P48729); assay: Inhibition of CK1a Lys2 labeling site in human Huh-7 cells at 1 uM by KiNativ Profiling analysis relative to control; format: cell-based
Sequence of Casein kinase I isoform alpha (Homo sapiens) (P48729 2-337 limits assumed): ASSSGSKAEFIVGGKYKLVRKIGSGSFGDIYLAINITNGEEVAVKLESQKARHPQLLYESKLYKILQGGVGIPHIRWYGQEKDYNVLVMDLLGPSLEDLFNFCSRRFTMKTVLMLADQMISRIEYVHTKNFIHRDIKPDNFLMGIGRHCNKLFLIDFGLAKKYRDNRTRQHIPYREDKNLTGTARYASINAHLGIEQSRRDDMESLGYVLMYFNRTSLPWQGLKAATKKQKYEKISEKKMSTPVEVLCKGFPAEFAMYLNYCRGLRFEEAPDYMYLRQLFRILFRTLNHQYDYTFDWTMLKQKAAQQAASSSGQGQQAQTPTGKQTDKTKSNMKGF

Sequence of Atypical kinase COQ8B, mitochondrial (Homo sapiens) (Q96D53 whole entry): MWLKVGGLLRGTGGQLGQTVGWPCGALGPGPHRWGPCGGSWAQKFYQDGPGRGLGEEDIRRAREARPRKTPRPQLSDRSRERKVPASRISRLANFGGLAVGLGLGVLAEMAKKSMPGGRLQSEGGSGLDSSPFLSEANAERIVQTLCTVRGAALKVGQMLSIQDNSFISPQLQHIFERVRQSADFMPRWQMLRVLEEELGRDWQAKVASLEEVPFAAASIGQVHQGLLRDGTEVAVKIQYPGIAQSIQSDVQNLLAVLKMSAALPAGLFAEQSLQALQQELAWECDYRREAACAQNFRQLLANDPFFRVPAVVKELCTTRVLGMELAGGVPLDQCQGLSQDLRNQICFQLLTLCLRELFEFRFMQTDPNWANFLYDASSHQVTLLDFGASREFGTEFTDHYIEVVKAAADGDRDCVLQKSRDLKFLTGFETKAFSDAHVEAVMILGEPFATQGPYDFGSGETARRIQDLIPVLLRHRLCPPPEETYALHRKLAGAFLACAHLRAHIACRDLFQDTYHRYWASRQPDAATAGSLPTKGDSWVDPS
Sequence of Ribosomal protein S6 kinase alpha-2 (Homo sapiens) (Q15349 whole entry, the tested form may be a part): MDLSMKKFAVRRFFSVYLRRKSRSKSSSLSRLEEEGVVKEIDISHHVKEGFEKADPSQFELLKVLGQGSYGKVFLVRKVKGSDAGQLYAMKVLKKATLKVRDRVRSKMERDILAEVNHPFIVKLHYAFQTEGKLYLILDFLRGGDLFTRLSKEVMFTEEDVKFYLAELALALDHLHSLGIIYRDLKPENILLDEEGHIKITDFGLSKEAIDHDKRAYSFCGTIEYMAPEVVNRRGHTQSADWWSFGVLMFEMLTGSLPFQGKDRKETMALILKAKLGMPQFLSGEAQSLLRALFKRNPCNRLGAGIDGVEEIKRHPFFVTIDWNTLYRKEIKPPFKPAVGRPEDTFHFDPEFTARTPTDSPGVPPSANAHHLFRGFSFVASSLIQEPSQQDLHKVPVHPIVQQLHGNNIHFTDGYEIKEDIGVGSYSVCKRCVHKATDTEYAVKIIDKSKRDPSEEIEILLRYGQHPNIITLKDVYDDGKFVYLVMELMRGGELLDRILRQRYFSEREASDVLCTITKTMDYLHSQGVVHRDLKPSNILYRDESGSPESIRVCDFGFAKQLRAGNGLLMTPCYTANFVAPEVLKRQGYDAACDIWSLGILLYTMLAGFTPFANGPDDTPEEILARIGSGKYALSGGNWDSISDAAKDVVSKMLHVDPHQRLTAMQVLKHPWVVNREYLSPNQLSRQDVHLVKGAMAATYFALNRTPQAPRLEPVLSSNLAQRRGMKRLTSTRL
Sequence of Serine/threonine-protein kinase N2 (Homo sapiens) (Q16513 whole entry, looked up): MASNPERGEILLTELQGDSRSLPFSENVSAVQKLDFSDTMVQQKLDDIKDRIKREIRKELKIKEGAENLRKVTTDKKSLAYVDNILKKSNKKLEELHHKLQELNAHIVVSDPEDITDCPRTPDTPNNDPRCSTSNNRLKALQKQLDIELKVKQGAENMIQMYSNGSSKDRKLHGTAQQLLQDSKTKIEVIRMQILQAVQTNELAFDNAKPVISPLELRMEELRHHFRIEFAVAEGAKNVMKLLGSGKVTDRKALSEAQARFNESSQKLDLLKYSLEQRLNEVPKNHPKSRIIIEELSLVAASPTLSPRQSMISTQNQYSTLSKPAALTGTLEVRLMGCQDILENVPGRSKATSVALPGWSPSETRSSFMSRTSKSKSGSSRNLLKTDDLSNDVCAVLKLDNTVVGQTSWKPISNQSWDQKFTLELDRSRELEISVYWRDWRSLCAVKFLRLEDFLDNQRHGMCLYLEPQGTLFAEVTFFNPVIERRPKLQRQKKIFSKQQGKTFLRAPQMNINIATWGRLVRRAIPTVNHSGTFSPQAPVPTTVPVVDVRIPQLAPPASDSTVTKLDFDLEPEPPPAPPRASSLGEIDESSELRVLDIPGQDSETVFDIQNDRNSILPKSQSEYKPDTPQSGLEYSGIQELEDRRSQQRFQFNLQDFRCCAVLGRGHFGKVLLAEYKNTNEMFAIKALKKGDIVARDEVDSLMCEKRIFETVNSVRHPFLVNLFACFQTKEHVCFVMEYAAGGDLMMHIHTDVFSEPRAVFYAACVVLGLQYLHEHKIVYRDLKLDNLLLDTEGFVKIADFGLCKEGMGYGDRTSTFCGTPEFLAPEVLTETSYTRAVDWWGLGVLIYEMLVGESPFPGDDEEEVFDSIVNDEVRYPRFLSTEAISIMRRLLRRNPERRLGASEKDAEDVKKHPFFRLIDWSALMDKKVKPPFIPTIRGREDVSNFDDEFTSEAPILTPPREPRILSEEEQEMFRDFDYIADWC

`CCN1CCN(Cc2ccc(NC(=O)c3ccc(C)c(/C=C/c4cnc5[nH]ccc5c4OC)c3)cc2C(F)(F)F)CC1` showed an inhibition [1] of 67%.
In the case of `CCN1CCN(Cc2ccc(NC(=O)c3ccc(C)c(Oc4ccnc5[nH]ccc45)c3)cc2C(F)(F)F)CC1`, the inhibition [2] is reported as -6.3%, the inhibition (RAW) is reported as “Dose-Dependent Effect” and the inhibition [3] is reported as “inactive”. The inhibition [4] was 98.2%.
`CNc1cc(Oc2cc(C(=O)Nc3cc(N4CCN(C)CC4)cc(C(F)(F)F)c3)ccc2C)ncn1` gave an inhibition [5] of -3.8% and an inhibition [6] of -1.9%.
